Assays:
Type in all cases: functional
CCRF-CEM = assay: Cytotoxicity against human CCRF-CEM cells by SRB assay
Summary of the method: (§1)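 NCI 60 human tumor cell line panel, sulforhodamine B (SRB) protein-stain read-out. Compounds were first screened at a single dose of 10^-5 M, and selected compounds were then tested in a five-dose format. GI50 is the drug concentration giving a 50% reduction in net protein increase relative to control cells.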

[1] = Cytotoxicity against human HL-60(TB) cells by SRB assay
Summary of the method: (§2)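 NCI 60-cell-line panel using sulforhodamine B protein stain. Initial single-dose screen at 10^-5 M, then five-dose testing. GI50 is the drug concentration giving a 50% reduction in net protein increase relative to control cells.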

K562 = assay: Cytotoxicity against human K562 cells by SRB assay; summary of the method: as §1
[2] = Cytotoxicity against human MOLT4 cells by SRB assay; conditions: MOLT-4; summary of the method: as §1
[3] = Cytotoxicity against human RPMI8226 cells by SRB assay; conditions: RPMI-8226; summary of the method: as §1
SR = assay: Cytotoxicity against human SR cells by SRB assay; summary of the method: as §1
A549 = assay: Cytotoxicity against human A549 cells by SRB assay; summary of the method: as §1
[4] = Cytotoxicity against human HOP62 cells by SRB assay; conditions: HOP-62; summary of the method: as §1
[5] = Cytotoxicity against human HOP92 cells by SRB assay; conditions: HOP-92; summary of the method: as §1
NCI-H23 = assay: Cytotoxicity against human NCI-H23 cells by SRB assay; summary of the method: as §1
NCI-H522 = assay: Cytotoxicity against human NCI-H522 cells by SRB assay; summary of the method: as §1
[6] = Cytotoxicity against human COLO205 cells by SRB assay; conditions: COLO 205; summary of the method: as §1
[7] = Cytotoxicity against human HCC2998 cells by SRB assay; conditions: HCC 2998; summary of the method: as §1
[8] = Cytotoxicity against human HCT116 cells by SRB assay; conditions: HCT-116; summary of the method: as §1
[9] = Cytotoxicity against human HCT15 cells by SRB assay; conditions: HCT-15; summary of the method: as §1
HT-29 = assay: Cytotoxicity against human HT-29 cells by SRB assay; summary of the method: as §1
KM12 = assay: Cytotoxicity against human KM12 cells by SRB assay; summary of the method: as §1
[10] = Cytotoxicity against human SW620 cells by SRB assay; conditions: SW-620; summary of the method: as §1
[11] = Cytotoxicity against human SF268 cells by SRB assay; conditions: SF-268; summary of the method: as §1
[12] = Cytotoxicity against human SF295 cells by SRB assay; conditions: SF-295; summary of the method: as §1
[13] = Cytotoxicity against human SF539 cells by SRB assay; conditions: SF-539; summary of the method: as §1
[14] = Cytotoxicity against human SNB19 cells by SRB assay; conditions: SNB-19; summary of the method: as §1
[15] = Cytotoxicity against human SNB75 cells by SRB assay; conditions: SNB-75; summary of the method: as §1
U-251 = assay: Cytotoxicity against human U251 cells by SRB assay; summary of the method: as §1
[16] = Cytotoxicity against human LOXIMVI cells by SRB assay; conditions: LOX IMVI; summary of the method: as §2
M14 = assay: Cytotoxicity against human M14 cells by SRB assay; summary of the method: as §1
SK-MEL-2 = assay: Cytotoxicity against human SK-MEL-2 cells by SRB assay; summary of the method: as §1
SK-MEL-28 = assay: Cytotoxicity against human SK-MEL-28 cells by SRB assay; summary of the method: as §1
SK-MEL-5 = assay: Cytotoxicity against human SK-MEL-5 cells by SRB assay; summary of the method: as §1
[17] = Cytotoxicity against human UACC62 cells by SRB assay; conditions: UACC-62; summary of the method: as §1
[18] = Cytotoxicity against human IGROV1 cells by SRB assay; conditions: IGROV-1; summary of the method: as §2
[19] = Cytotoxicity against human OVCAR3 cells by SRB assay; conditions: OVCAR-3; summary of the method: as §1
[20] = Cytotoxicity against human OVCAR4 cells by SRB assay; conditions: OVCAR-4; summary of the method: as §1
[21] = Cytotoxicity against human SKOV3 cells by SRB assay; conditions: SK-OV-3; summary of the method: as §1
786-0 = assay: Cytotoxicity against human 786-0 cells by SRB assay; summary of the method: as §1
A498 = assay: Cytotoxicity against human A498 cells by SRB assay; summary of the method: as §1
ACHN = assay: Cytotoxicity against human ACHN cells by SRB assay; summary of the method: as §1
CAKI-1 = assay: Cytotoxicity against human CAKI-1 cells by SRB assay; summary of the method: as §1
[22] = Cytotoxicity against human UO31 cells by SRB assay; conditions: UO-31; summary of the method: as §1
MDA-MB-435 = assay: Cytotoxicity against human MDA-MB-435 cells by SRB assay; summary of the method: as §1
NCI/ADR-RES = assay: Cytotoxicity against human NCI/ADR-RES cells by SRB assay; summary of the method: as §1
MCF7 = assay: Cytotoxicity against human MCF7 cells by SRB assay; summary of the method: as §1
MDA-MB-231 = assay: Cytotoxicity against human MDA-MB-231 cells by SRB assay; summary of the method: as §1
[23] = Cytotoxicity against human Hs578T cells by SRB assay; conditions: Hs-578T; summary of the method: as §1
MDA-MB-468 = assay: Cytotoxicity against human MDA-MB-468 cells by SRB assay; summary of the method: as §1
MV4-11 = assay: Anti-leukemia activity against human MV4-11 cells after 48 hrs by Annexin-V staining; conditions: MV4-11, 48 h, read-out: LD50 (the source's name)
Summary of the method: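 MV4-11 AML cells exposed to increasing compound concentrations for 24 and 48 h. Viability measured by Annexin V/7-AAD staining and expressed as percent Annexin V-/7-AAD- cells relative to control. N = 5, error bars SD. LD50 values derived from these curves.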

COc1ccc(/C=C\c2cc(OC)c(OC)c(OC)c2)cc1O [COMBRETASTATIN A4]
GI50 (CCRF-CEM): 3 nM
GI50 [1]: 2 nM
GI50 (K562): 2 nM
GI50 [2]: 3 nM
GI50 [3]: 3 nM
GI50 (SR): 3 nM
GI50 (A549): 16 nM
GI50 [4]: 3 nM
GI50 [5]: 3 nM
GI50 (NCI-H23): 3 nM
GI50 (NCI-H522): 2 nM
GI50 [6]: 100 nM
GI50 [7]: 63 nM
GI50 [8]: 3 nM
GI50 [9]: 4 nM
GI50 (HT-29): 100 nM
GI50 (KM12): 5 nM
GI50 [10]: 3 nM
GI50 [11]: 6 nM
GI50 [12]: 4 nM
GI50 [13]: 3 nM
GI50 [14]: 4 nM
GI50 [15]: 8 nM
GI50 (U-251): 4 nM
GI50 [16]: 3 nM
GI50 (M14): 3 nM
GI50 (SK-MEL-2): 4 nM
GI50 (SK-MEL-28): 8 nM
GI50 (SK-MEL-5): 4 nM
GI50 [17]: 6 nM
GI50 [18]: 15 nM
GI50 [19]: 2 nM
GI50 [20]: 14 nM
GI50 [21]: 59 nM
GI50 (786-0): 100 nM
GI50 (A498): 6 nM
GI50 (ACHN): 6 nM
GI50 (CAKI-1): 26 nM
GI50 [22]: 19 nM

COc1cc(/C=C(\C#N)c2cc(OC)c(OC)c(OC)c2)cc(OC)c1
GI50 (CCRF-CEM): 51200 nM
GI50 [1]: 68600 nM
GI50 (K562): 3140 nM
GI50 [2]: 28200 nM
GI50 [3]: 6640 nM
GI50 (SR): 4140 nM
GI50 (A549): 6350 nM
GI50 [4]: 7630 nM
GI50 [5]: 3570 nM
GI50 (NCI-H23): 43000 nM
GI50 (NCI-H522): 20500 nM
GI50 [6]: 5160 nM
GI50 [7]: 97000 nM
GI50 [8]: 6050 nM
GI50 [9]: 4470 nM
GI50 (HT-29): 4240 nM
GI50 (KM12): 4970 nM
GI50 [10]: 5170 nM
GI50 [11]: 25300 nM
GI50 [12]: 5330 nM
GI50 [13]: 6600 nM
GI50 [14]: 5460 nM
GI50 [15]: 2670 nM
GI50 (U-251): 7820 nM
GI50 [16]: 5310 nM
GI50 (M14): 4450 nM
GI50 (MDA-MB-435): 1630 nM
GI50 (SK-MEL-2): 5440 nM
GI50 (SK-MEL-28): 14000 nM
GI50 (SK-MEL-5): 4700 nM
GI50 [17]: 2420 nM
GI50 [18]: 14600 nM
GI50 [19]: 6690 nM
GI50 [20]: 7480 nM
GI50 (NCI/ADR-RES): 3250 nM
GI50 [21]: 14400 nM
GI50 (786-0): 13000 nM
GI50 (A498): 1290 nM
GI50 (ACHN): 9780 nM
GI50 (CAKI-1): 6190 nM
GI50 [22]: 1920 nM
GI50 (MCF7): 4350 nM
GI50 (MDA-MB-231): 4830 nM
GI50 [23]: 16700 nM
GI50 (MDA-MB-468): 3440 nM

COc1ccc(/C=C(/C#N)c2ccc(OC)c(OC)c2)cc1O
GI50 (CCRF-CEM): 40 nM
GI50 [1]: 30 nM
GI50 (K562): 30 nM
GI50 [2]: 70 nM
GI50 [3]: 50 nM
GI50 (SR): 30 nM
GI50 (A549): 250 nM
GI50 [4]: 30 nM
GI50 [5]: 860 nM
GI50 (NCI-H23): 80 nM
GI50 (NCI-H522): 10 nM
GI50 [6]: 1260 nM
GI50 [7]: 170 nM
GI50 [8]: 30 nM
GI50 [9]: 30 nM
GI50 (HT-29): 620 nM
GI50 (KM12): 40 nM
GI50 [10]: 40 nM
GI50 [11]: 80 nM
GI50 [12]: 580 nM
GI50 [13]: 20 nM
GI50 [14]: 40 nM
GI50 [15]: 20 nM
GI50 (U-251): 50 nM
GI50 [16]: 70 nM
GI50 (M14): 20 nM
GI50 (MDA-MB-435): < 10 nM
GI50 (SK-MEL-28): 1270 nM
GI50 (SK-MEL-5): 50 nM
GI50 [18]: 70 nM
GI50 [19]: 20 nM
GI50 [20]: 1070 nM
GI50 (NCI/ADR-RES): 20 nM
GI50 [21]: 50 nM
GI50 (786-0): 240 nM
GI50 (A498): 20 nM
GI50 (ACHN): 90 nM
GI50 (CAKI-1): 420 nM
GI50 [22]: 90 nM
GI50 (MCF7): 30 nM
GI50 (MDA-MB-231): 50 nM
GI50 [23]: 30 nM
GI50 (MDA-MB-468): 40 nM
CC50 (MV4-11): 409 nM

COc1ccc(/C=C(\C#N)c2ccc(OC)c(OC)c2)cc1O
GI50 (CCRF-CEM): 30 nM
GI50 [1]: 30 nM
GI50 (K562): 20 nM
GI50 [2]: 50 nM
GI50 [3]: 40 nM
GI50 (SR): 20 nM
GI50 (A549): 210 nM
GI50 [4]: 30 nM
GI50 [5]: 1690 nM
GI50 (NCI-H23): 70 nM
GI50 (NCI-H522): < 10 nM
GI50 [6]: 1240 nM
GI50 [7]: 1810 nM
GI50 [8]: 40 nM
GI50 [9]: 40 nM
GI50 (HT-29): 570 nM
GI50 (KM12): 20 nM
GI50 [10]: 40 nM
GI50 [11]: 60 nM
GI50 [12]: 100 nM
GI50 [13]: 20 nM
GI50 [14]: 50 nM
GI50 [15]: 20 nM
GI50 (U-251): 40 nM
GI50 [16]: 60 nM
GI50 (M14): 30 nM
GI50 (MDA-MB-435): < 10 nM
GI50 (SK-MEL-28): 1110 nM
GI50 (SK-MEL-5): 40 nM
GI50 [17]: 20 nM
GI50 [18]: 60 nM
GI50 [19]: 20 nM
GI50 [20]: 1560 nM
GI50 (NCI/ADR-RES): 20 nM
GI50 [21]: 50 nM
GI50 (786-0): 360 nM
GI50 (A498): 20 nM
GI50 (ACHN): 80 nM
GI50 [22]: 60 nM
GI50 (MCF7): 30 nM
GI50 (MDA-MB-231): 40 nM
GI50 [23]: 30 nM
GI50 (MDA-MB-468): 40 nM
CC50 (MV4-11): 353 nM

From ChEMBL document CHEMBL3739271, “Synthesis and evaluation of a series of resveratrol analogues as potent anti-cancer agents that target tubulin” (2015)
